Measurements as given in ChEMBL document CHEMBL3994667, “Small Molecule Lysyl Oxidase-like 2 (LOXL2) Inhibitors: The Identification of an Inhibitor Selective for LOXL2 over LOX” (ACS Med Chem Lett, 2017).

How the values were obtained:
Lysyl oxidase homolog 3 = target: T1, Lysyl oxidase homolog 3 (Homo sapiens, UniProt P58215); assay: Inhibition of recombinant human C-terminal His10-tagged LOXL3 (1 to 753 residues) assessed as reduction in H2O2 production using DAP as substrate preincubated for 2 hrs followed by substrate addition measured every 2 minutes for 50 minutes by Amplex red dye based fluorescence assay
T1 sequence (P58215 whole entry): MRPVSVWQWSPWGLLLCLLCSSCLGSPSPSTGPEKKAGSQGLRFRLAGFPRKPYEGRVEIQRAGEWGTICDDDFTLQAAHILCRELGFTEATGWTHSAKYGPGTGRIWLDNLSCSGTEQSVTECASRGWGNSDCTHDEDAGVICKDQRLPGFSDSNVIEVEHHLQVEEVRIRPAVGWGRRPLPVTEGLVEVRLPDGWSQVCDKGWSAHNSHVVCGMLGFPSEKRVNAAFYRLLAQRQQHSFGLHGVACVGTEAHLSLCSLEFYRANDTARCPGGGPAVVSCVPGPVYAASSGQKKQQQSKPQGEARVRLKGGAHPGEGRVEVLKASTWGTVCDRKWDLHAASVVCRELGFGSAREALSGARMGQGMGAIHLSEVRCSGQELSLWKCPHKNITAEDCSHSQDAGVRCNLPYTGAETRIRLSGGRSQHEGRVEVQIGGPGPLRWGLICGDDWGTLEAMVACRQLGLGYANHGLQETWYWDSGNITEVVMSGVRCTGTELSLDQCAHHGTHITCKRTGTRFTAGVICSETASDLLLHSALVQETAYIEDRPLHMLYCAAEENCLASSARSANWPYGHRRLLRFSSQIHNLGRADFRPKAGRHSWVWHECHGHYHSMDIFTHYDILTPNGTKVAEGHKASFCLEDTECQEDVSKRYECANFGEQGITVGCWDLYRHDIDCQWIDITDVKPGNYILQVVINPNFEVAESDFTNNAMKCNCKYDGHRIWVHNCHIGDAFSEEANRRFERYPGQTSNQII

Lysyl oxidase homolog 2 = target: T2, Lysyl oxidase homolog 2 (Rattus norvegicus, UniProt B5DF27); assay: Inhibition of full length recombinant rat LOXL2 expressed in CHO cells assessed as reduction in H2O2 production using DAP as substrate preincubated for 2 hrs followed by substrate addition measured every 2 minutes for 50 minutes in presence of BSA by Amplex red dye based fluorescence assay
T2 sequence (B5DF27 whole entry): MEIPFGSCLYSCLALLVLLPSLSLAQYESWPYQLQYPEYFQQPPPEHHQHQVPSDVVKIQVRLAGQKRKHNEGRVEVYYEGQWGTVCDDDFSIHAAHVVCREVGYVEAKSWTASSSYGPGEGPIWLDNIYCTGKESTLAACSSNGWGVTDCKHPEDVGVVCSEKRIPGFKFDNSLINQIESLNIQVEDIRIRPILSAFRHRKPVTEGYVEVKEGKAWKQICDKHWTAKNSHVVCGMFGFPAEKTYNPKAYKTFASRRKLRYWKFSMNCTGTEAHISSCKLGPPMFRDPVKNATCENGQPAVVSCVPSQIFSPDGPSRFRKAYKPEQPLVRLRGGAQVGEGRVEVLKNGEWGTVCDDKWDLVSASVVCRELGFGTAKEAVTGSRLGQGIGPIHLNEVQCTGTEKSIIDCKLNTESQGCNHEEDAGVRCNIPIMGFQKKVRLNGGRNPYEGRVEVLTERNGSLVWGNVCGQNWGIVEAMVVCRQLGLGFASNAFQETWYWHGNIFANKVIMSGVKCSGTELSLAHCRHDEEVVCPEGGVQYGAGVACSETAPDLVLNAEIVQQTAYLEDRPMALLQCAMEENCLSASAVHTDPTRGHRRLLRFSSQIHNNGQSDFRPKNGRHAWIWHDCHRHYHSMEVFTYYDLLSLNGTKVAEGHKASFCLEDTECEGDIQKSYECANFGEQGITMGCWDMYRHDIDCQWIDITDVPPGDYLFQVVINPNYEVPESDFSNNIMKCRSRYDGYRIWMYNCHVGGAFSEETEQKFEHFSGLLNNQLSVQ
Outline: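 Rodent LOXL2 is tested under the same conditions as the BSA-supplemented assay: conditioned media plus BSA, with DAP as substrate and Amplex Red detection of H2O2. Species are mouse and rat. IC50 is the geometric mean x/÷ geometric standard deviation from 3 determinations.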

- IC50 (Lysyl oxidase homolog 3): 214 nM
- IC50 (Lysyl oxidase homolog 2): 136 nM
SMILES: NCc1ccnc(Cl)c1
